Data on 24 compounds can be found in ChEMBL document CHEMBL1148741, “Synthesis and SAR investigations for novel melanin-concentrating hormone 1 receptor (MCH1) antagonists part 2: A hybrid strategy combining key fragments of HTS hits” (J Med Chem, 2007).

The target of one series is D(2) dopamine receptor (Homo sapiens, UniProt P14416). Nature of the series: Displacement of [3H]spiperone from human recombinant dopamine D2 receptor. Background: Displacement assays read how much labelled ligand stays bound in the presence of the test substance.
Sequence of D(2) dopamine receptor (P14416 whole entry): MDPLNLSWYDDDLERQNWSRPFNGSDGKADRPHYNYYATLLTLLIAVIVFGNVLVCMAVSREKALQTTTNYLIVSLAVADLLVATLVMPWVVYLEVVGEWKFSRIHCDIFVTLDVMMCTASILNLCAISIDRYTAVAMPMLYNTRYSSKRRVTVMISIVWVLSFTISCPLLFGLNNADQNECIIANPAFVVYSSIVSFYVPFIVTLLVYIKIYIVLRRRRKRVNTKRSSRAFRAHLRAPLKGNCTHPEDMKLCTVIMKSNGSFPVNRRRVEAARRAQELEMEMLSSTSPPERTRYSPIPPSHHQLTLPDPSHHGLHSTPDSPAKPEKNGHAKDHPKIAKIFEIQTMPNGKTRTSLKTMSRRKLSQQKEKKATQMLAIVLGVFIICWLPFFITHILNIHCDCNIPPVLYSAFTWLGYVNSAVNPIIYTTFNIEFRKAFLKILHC
Series [1] has as its target T1, Melanin-concentrating hormone receptor 1 (Rattus norvegicus, UniProt P97639). Nature of the series: Displacement of [3H]T-226296 from rat recombinant MCH1 receptor.
In series [2] the target is T1, Melanin-concentrating hormone receptor 1. Nature of the series: Antagonist activity at rat MCH1 receptor expressed in HEK293 cells by FLIPR calcium mobility assay. In kind it is functional, cell-based.
The target in series [3] is T2, Alpha-1A adrenergic receptor (Homo sapiens, UniProt P35348).
T2 sequence (P35348 whole entry): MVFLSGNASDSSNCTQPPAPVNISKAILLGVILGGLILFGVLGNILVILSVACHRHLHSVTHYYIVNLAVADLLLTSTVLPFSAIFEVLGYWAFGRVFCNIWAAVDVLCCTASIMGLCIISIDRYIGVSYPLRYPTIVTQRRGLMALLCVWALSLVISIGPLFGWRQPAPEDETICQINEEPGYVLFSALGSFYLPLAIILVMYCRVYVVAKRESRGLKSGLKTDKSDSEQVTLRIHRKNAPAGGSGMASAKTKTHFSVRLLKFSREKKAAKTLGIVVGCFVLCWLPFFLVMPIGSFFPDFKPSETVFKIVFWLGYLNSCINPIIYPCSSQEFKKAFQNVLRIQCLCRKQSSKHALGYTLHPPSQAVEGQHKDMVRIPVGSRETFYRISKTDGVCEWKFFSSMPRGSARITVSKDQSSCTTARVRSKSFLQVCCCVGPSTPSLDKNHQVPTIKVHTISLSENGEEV
Put plainly: Displacement of [125I]HEAT from human recombinant adrenergic alpha-1A receptor.

Series [4] is described as follows: Bioavailability in rat at 2 mg/kg, po and 1 mg/kg iv. The note with it: in vivo. The class given is ADME, organism-based.
Series [5] in a line: Ratio of drug level in brain to plasma in rat at 10 mg/kg, po. In kind it is ADME, organism-based. Set-up: dose 10 mg/kg, route oral. An outline of the steps: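 Rats received a single oral dose in a study separate from the main PK study. Brain and plasma concentrations were measured 4 h after dosing (n = 2), and the ratio was taken as brain level over plasma level. The limit of quantitation was 2 ng/mL for plasma and 2 ng/g for brain.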

Series [6] in a line: Volume of distribution at steady state in rat. The class given is ADME, organism-based. The note with it: in vivo, read-out: Vss.
Series [7] has as its system Rattus norvegicus. Put plainly: Inhibition of MCH-stimulated water intake in rat at 1 mg/kg, po. In kind it is functional, organism-based. Details: dose 1 mg/kg.
For series [8], the system named is Rattus norvegicus. Put plainly: Inhibition of MCH-stimulated water intake in rat at 2.5 mg/kg, po. The class given is functional, organism-based. Set-up: dose 2.5 mg/kg.
Series [9] is described as follows: Plasma clearance in rat at 2 mg/kg, po and 1 mg/kg iv. In kind it is ADME, organism-based.
Series [10] can be described thus: Half life in rat at 2 mg/kg, po and 1 mg/kg iv. The note with it: in vivo. The class given is ADME, organism-based.
The subject of series [11] is Rattus norvegicus. Put plainly: Inhibition of MCH-stimulated water intake in rat at 10 mg/kg, po. The class given is functional, organism-based. Details: dose 10 mg/kg.
Series [12] is described as follows: Blood clearance in rat at 2 mg/kg, po and 1 mg/kg iv. In kind it is ADME, organism-based. The note with it: whole blood.
Series [13] in a line: Drug level in brain at 10 mg/kg, po after 4 hrs. The class given is ADME, organism-based. Set-up: dose 10 mg/kg, route oral. The note with it: rat, read-out: Drug uptake. Summed up:
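Separate rat experiment: single 10 mg/kg oral dose, brain and plasma exposures measured 4 h after dosing (n = 2); brain level expressed in ng/g, also as brain/plasma ratio.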

Series [14] relates to Rattus norvegicus. Put plainly: Anxiolytic activity in rat assessed as social interaction time at 0.3 mg/kg, po after 1 hr relative to control.

The source made the active and inactive calls. The rule behind the calls is not given here.

T1 sequence (P97639 whole entry): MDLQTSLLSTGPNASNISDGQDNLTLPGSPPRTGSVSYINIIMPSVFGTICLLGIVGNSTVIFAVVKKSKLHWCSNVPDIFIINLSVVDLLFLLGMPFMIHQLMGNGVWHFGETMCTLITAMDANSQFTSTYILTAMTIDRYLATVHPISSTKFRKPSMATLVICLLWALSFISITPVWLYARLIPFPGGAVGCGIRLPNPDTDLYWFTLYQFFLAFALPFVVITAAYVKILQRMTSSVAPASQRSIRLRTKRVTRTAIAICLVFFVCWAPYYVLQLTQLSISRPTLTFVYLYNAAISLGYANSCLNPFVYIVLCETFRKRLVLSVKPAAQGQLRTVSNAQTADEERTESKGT

One may read the Ki as the dissociation constant of the complex between target and ligand, obtained from inhibition or displacement. In general, IC50 refers to the concentration that gives 50% inhibition. As for `CC(C)C(=O)Nc1cccc(C2CCN(CCCC(=O)c3ccc(Cl)cc3)CC2)c1`, the inhibition constant Ki on D(2) dopamine receptor amounted to 610 nM; in series [1], 5 nM. In [2], the IC50 is 72 nM.

As to `CC(C)C(=O)Nc1cccc(C2CCN(Cc3ccc(Oc4ccccc4)cc3)CC2)c1`, the inhibition constant (Ki) on D(2) dopamine receptor came out at 120 nM; in series [1], 10 nM. For the same compound, the IC50 in series [2] amounted to 320 nM.

For `COc1ccc(Oc2cccc(CN3CCC(c4cccc(NC(=O)C(C)C)c4)CC3)c2)cc1`, the Ki on D(2) dopamine receptor amounted to 1000 nM.

As for `O=C(CCCN1CCC(O)(c2ccc(Cl)cc2)CC1)c1ccc(Cl)cc1` [CHLOROHALOPERIDOL], the inhibition constant Ki at D(2) dopamine receptor came to 190 nM; in series [1] it was 350 nM; in [3] it was 150 nM.

Regarding `O=C(CCCN1CCC(c2cccc(NC(=O)C3CCCCC3)c2)CC1)c1ccc(Cl)cc1`, in series [1], the Ki was 200 nM.

As to `CC(C)C(=O)Nc1cccc(C2CCN(Cc3ccc(Oc4ccc(F)c(F)c4)cc3)CC2)c1`, the Ki on D(2) dopamine receptor is 470 nM; in [3], 200 nM.

Consider `CC(=O)Nc1cccc(C2CCN(CCCC(=O)c3ccccc3)CC2)c1`, for which the inhibitory constant (Ki) in series [1] is 350 nM. For the same compound, the IC50 in [2] stood at 2700 nM.

In the case of `CC(=O)Nc1cccc(C2CCN(CCCC(=O)c3ccc(C)c(C)c3)CC2)c1`, the Ki in series [1] came out at 100 nM. For the same compound, in series [2], the IC50 amounted to 1300 nM.

In the case of `Cc1ccc(C2CCN(Cc3ccc(Oc4ccc(F)c(F)c4)cc3)CC2)cc1NC(=O)C(C)C`, the inhibition constant (Ki) is 400 nM on D(2) dopamine receptor, 27 nM in series [1] and 1010 nM in series [3]. Further, in series [2], the IC50 was 360 nM.

Turning to `CC(C)C(=O)Nc1cccc(C2CCN(Cc3cccc(Oc4ccc(Cl)cc4)c3)CC2)c1`, in series [1], the inhibition constant (Ki) is 23 nM. Besides, the IC50 in [2] stood at 2000 nM.

In the case of `COc1ccc(Oc2ccc(CN3CCC(c4cccc(NC(=O)C(C)C)c4)CC3)cc2)cc1`, the inhibition constant Ki at D(2) dopamine receptor stood at 1400 nM. Also, the IC50 in [2] is 720 nM.

Regarding `CC(C)C(=O)Nc1cccc(C2CCN(Cc3cccc(Oc4cc(Cl)cc(Cl)c4)c3)CC2)c1`, the inhibition constant Ki in [1] amounted to 140 nM. In addition, in [2], the concentration for half-maximal inhibition (IC50) was 1400 nM.

Take `Cc1ccc(Oc2cccc(CN3CCC(c4cccc(NC(=O)C(C)C)c4)CC3)c2)cc1`: the Ki at D(2) dopamine receptor came to 1300 nM.

By bioavailability is commonly meant the share of a dose that reaches the circulation, judged against a reference dose that is usually intravenous. A low value points to little systemic uptake. Usually Kp stands for the ratio of the level in a tissue or fluid to that in plasma or blood. One may read the half-life as how long it takes for the measured level to halve. A higher half-life goes with slow decline. On to `Cc1ccc(NC(=O)C(C)C)cc1C1CCN(Cc2ccc(Oc3ccc(F)c(F)c3)cc2)CC1`, for which the bioavailability in series [4] amounted to 59%. The values for the inhibition constant Ki (at D(2) dopamine receptor; in series [3]) were 7400 nM and 180 nM, respectively. In [5], the Kp was found to be 2.3. Besides, the Vd in series [6] stood at 29 L/kg. For the same compound, the result in the series on Rattus norvegicus [7], in the series with Rattus norvegicus [8] and with Rattus norvegicus [11] was Active. For the same compound, the clearance in series [9] was 70 mL/min/kg; in series [12], 55 mL/min/kg. For the same compound, the half-life in series [10] was 5.2 h. Further, the IC50 in [2] was 230 nM. Moreover, in [13], the concentration at 4 h was 184 ng/g. For the same compound, the Time with Rattus norvegicus [14] is on record as 81 s.

For the compound `CC(C)C(=O)Nc1cccc(C2CCN(Cc3cccc(Oc4ccc(Cl)c(Cl)c4)c3)CC2)c1`, the inhibition constant (Ki) in [1] was 18 nM. For the same compound, in series [2], the IC50 came to 2600 nM.

Take `CC(C)C(=O)Nc1cccc(C2CCN(Cc3cccc(Oc4ccc(C(C)(C)C)cc4)c3)CC2)c1`: the Ki in [1] came out at 540 nM.

Turning to `CC(C)C(=O)Nc1cccc(C2CCN(Cc3ccc(Oc4ccc(Cl)c(Cl)c4)cc3)CC2)c1`, the Ki is 2900 nM on D(2) dopamine receptor, 8.2 nM in series [1] and 34000 nM in series [3]. The IC50 in [2] was 710 nM.

For the compound `CC(=O)Nc1cccc(C2CCN(CCCC(=O)c3ccc(C)cc3)CC2)c1`, in [2], the 50% inhibitory concentration (IC50) is 2400 nM.

Turning to `CC(C)C(=O)Nc1cccc(C2CCN(Cc3cccc(Oc4cccc(C(F)(F)F)c4)c3)CC2)c1`, the concentration for half-maximal inhibition (IC50) in series [2] was 5400 nM.

For the compound `O=C(Cc1ccccc1)Nc1cccc(C2CCN(CCCC(=O)c3ccc(Cl)cc3)CC2)c1`, the inhibitory constant (Ki) on D(2) dopamine receptor was 780 nM.

With `CC(C)C(=O)Nc1cccc(C2CCN(Cc3ccc(Oc4ccc(Cl)cc4)cc3)CC2)c1`, the Ki on D(2) dopamine receptor worked out at 110 nM; in series [1], 5.3 nM. Besides, the half-inhibitory concentration (IC50) in series [2] was found to be 350 nM.

`CC(=O)Nc1cccc(C2CCN(CCCC(=O)c3ccc(Oc4ccccc4)cc3)CC2)c1`: the Ki in series [1] was 490 nM. Besides, the IC50 in [2] was above 10000 nM.

In the case of `CC(=O)Nc1cccc(C2CCN(CCCC(=O)c3ccc(Cl)cc3)CC2)c1`, the Ki at D(2) dopamine receptor is 1400 nM; in series [1], 70 nM. In addition, in series [2], the half-inhibitory concentration (IC50) worked out at 570 nM.

For `COCC1=C(C(=O)OC)[C@H](c2ccc(F)c(F)c2)N(C(=O)NCCCN2CCC(c3cccc(NC(C)=O)c3)CC2)C(=O)N1` [SNAP-7941], the inhibition constant Ki at D(2) dopamine receptor was determined as 2800 nM; in [3], 40 nM.
